Test results as given in ChEMBL document CHEMBL4257459, “Synergistic antifungal effect of cyclized chalcone derivatives and fluconazole against Candida albicans” (2017).
Values after ≈ are worked out from the molar mass of the structure shown.

Tests used:
Candida albicans [1] = experiment: Inhibition of ergosterol biosynthesis in fluconazole susceptible Candida albicans ATCC 90028 at 0.5 to 1 times MIC relative to control; format: functional
In short: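 ATCC90028 grown in 50 ml TSB with MIC and ½ MIC of compound; untreated and 8 μg mL–1 fluconazole controls. Sterols extracted by alcoholic KOH method and spectrophotometrically scanned; ergosterol % calculated from A281.5 and A230 (E values 290 and 518) with dilution factor, per pellet weight.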

Candida albicans [2] = experiment: Down regulation of ERG11 gene expression in fluconazole resistant Candida albicans A171 at MIC after 2 hrs by qRT PCR analysis relative to control; format: functional
In short: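 Cells exposed 2 h to test agents at MIC. Total RNA isolated, cDNA synthesized, qPCR for ERG11 with ACT1 as endogenous control. Triplicate independent experiments, reported as mean ± standard deviation.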

Candida albicans [3] = experiment: Inhibition of ABC efflux pumps in fluconazole susceptible Candida albicans 002B1 assessed as reduction in energy-dependent rhodamine 6G efflux in presence of 0.1 M glucose after 25 mins […] relative to control
Candida albicans [4] = experiment: Antifungal activity against fluconazole resistant Candida albicans 167-1 by CLSI protocol based broth microdilution method; format: functional
In short: (§1)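 Broth microdilution per CLSI M27-A3 against clinical C. albicans isolates. Strains sub-cultured at least twice on Tryptone Soya Agar, 37 °C, 48 h. Compounds dissolved in DMSO at 2000 μg mL–1 stock. Fluconazole positive control, plus culture, media and vehicle controls. Run in duplicate; MIC in μg mL–1.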

Candida albicans [5] = experiment: Antifungal activity against fluconazole susceptible Candida albicans 002B1 by CLSI protocol based broth microdilution method; format: functional
In short: (§2)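 Clinical isolates and control strain subcultured at least twice on TSA, 37 °C, 48 h. MICs by CLSI M27-A3 broth microdilution; compounds dissolved in DMSO to 2000 μg mL–1 stock. Fluconazole positive control, culture, media and DMSO vehicle controls in each run. Duplicate experiments; MIC in μg mL–1.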

Candida albicans [6] = experiment: Antifungal activity against fluconazole resistant Candida albicans 167-1 in presence of fluconazole by CLSI protocol based broth microdilution method; format: functional
In short: (§3)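 Checkerboard-style combination with fluconazole at a 1 : 1 ratio, over concentrations 2–4 fold below each agent's MIC alone, by CLSI broth microdilution. Fractional inhibitory concentration index calculated and interpreted as synergy (<0.5), additive (0.5–1), indifferent or antagonistic.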

Candida albicans [7] = experiment: Antifungal activity against Candida albicans ATCC 90028 by CLSI protocol based broth microdilution method; format: functional; in short: as §2
Candida albicans [8] = experiment: Inhibition of ABC efflux pumps in fluconazole susceptible Candida albicans 0079gr assessed as reduction in energy-dependent rhodamine 6G efflux in presence of 0.1 M glucose after 25 mins by fluorescence assay relative to control
In short: (§4)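 Cells grown in TSB at 37 °C for 8 h, washed, resuspended in glucose-free PBS at 1 × 10^8 cells. De-energized 45 min with 5 mM deoxyglucose plus 5 mM dinitrophenol. […] Washed, sampled 5–25 min, then 0.1 M glucose added. Absorbance 527 nm, R6G from standard curve.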

Candida albicans [9] = experiment: Antifungal activity against fluconazole resistant Candida albicans 167-2 by CLSI protocol based broth microdilution method; format: functional; in short: as §1
Candida albicans [10] = experiment: Antifungal activity against fluconazole susceptible Candida albicans 0072gr in presence of fluconazole by CLSI protocol based broth microdilution method; format: functional
Candida albicans [11] = experiment: Down regulation of ERG11 gene expression in fluconazole susceptible Candida albicans ATCC 90028 at MIC after 2 hrs by qRT PCR analysis relative to control; format: functional
In short: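 Cells exposed to compound at MIC for 2 h; total RNA isolated, cDNA synthesised, ERG11 measured by real-time qPCR with ACT1 as endogenous control. Triplicate independent experiments; mean ± standard deviation.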

Candida albicans [12] = experiment: Antifungal activity against Candida albicans ATCC 90028 in presence of fluconazole by CLSI protocol based broth microdilution method; format: functional
Candida albicans [13] = experiment: Inhibition of ABC efflux pumps in fluconazole susceptible Candida albicans 004gr assessed as reduction in energy-dependent rhodamine 6G efflux in presence of 0.1 M glucose after 25 mins by fluorescence assay relative to control; in short: as §4
Candida albicans [14] = experiment: Inhibition of ABC efflux pumps in fluconazole susceptible Candida albicans 0072gr assessed as reduction in energy-dependent rhodamine 6G efflux in presence of 0.1 M glucose after 25 mins […] relative to control
Candida albicans [15] = experiment: Antifungal activity against fluconazole susceptible Candida albicans 0079gr by CLSI protocol based broth microdilution method; format: functional; in short: as §2
Candida albicans [16] = experiment: Inhibition of ABC efflux pumps in fluconazole susceptible Candida albicans 003gr assessed as reduction in energy-dependent rhodamine 6G efflux in presence of 0.1 M glucose after 25 mins […] relative to control
Candida albicans [17] = experiment: Antifungal activity against fluconazole susceptible Candida albicans 002B1 in presence of fluconazole by CLSI protocol based broth microdilution method; format: functional
Candida albicans [18] = experiment: Inhibition of ABC efflux pumps in fluconazole resistant Candida albicans 167-2 assessed as reduction in energy-dependent rhodamine 6G efflux in presence of 0.1 M glucose after 25 mins […] relative to control
Candida albicans [19] = experiment: Antifungal activity against fluconazole susceptible Candida albicans 004B1 in presence of fluconazole by CLSI protocol based broth microdilution method; format: functional
Candida albicans [20] = experiment: Antifungal activity against fluconazole susceptible Candida albicans 003gr in presence of fluconazole by CLSI protocol based broth microdilution method; format: functional
Candida albicans [21] = experiment: Antifungal activity against fluconazole susceptible Candida albicans 003gr by CLSI protocol based broth microdilution method; format: functional; in short: as §2
Candida albicans [22] = experiment: Inhibition of ergosterol biosynthesis in fluconazole resistant Candida albicans A171 at 0.5 to 1 times MIC relative to control; format: functional
In short: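 Total sterols quantified by alcoholic KOH extraction in cells grown in 50 ml TSB with compounds at MIC and ½ MIC; untreated and 8 μg mL–1 fluconazole controls. Spectral scan; ergosterol content from A281.5 and A230 absorbances, dilution factor and pellet weight, correcting for 24(28) DHE.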

Candida albicans [23] = experiment: Antifungal activity against fluconazole susceptible Candida albicans 004gr by CLSI protocol based broth microdilution method; format: functional; in short: as §2
Candida albicans [24] = experiment: Inhibition of ABC efflux pumps in fluconazole resistant Candida albicans 167-1 assessed as reduction in energy-dependent rhodamine 6G efflux in presence of 0.1 M glucose after 25 mins […] relative to control
Candida albicans [25] = experiment: Antifungal activity against fluconazole resistant Candida albicans 167-2 in presence of fluconazole by CLSI protocol based broth microdilution method; format: functional; in short: as §3
Candida albicans [26] = experiment: Antifungal activity against fluconazole susceptible Candida albicans 0072gr by CLSI protocol based broth microdilution method; format: functional; in short: as §2
Candida albicans [27] = experiment: Inhibition of ABC efflux pumps in fluconazole resistant Candida albicans A171 assessed as reduction in energy-dependent rhodamine 6G efflux in presence of 0.1 M glucose after 25 mins by fluorescence assay relative to control; in short: as §4
Candida albicans [28] = experiment: Antifungal activity against fluconazole susceptible Candida albicans 004B1 by CLSI protocol based broth microdilution method; format: functional; in short: as §2
Candida albicans [29] = experiment: Antifungal activity against fluconazole susceptible Candida albicans 0079gr in presence of fluconazole by CLSI protocol based broth microdilution method; format: functional
Candida albicans [30] = experiment: Antifungal activity against fluconazole resistant Candida albicans A171 in presence of fluconazole by CLSI protocol based broth microdilution method; format: functional; in short: as §3
Candida albicans [31] = experiment: Antifungal activity against fluconazole susceptible Candida albicans 004gr in presence of fluconazole by CLSI protocol based broth microdilution method; format: functional
Candida albicans [32] = experiment: Antifungal activity against fluconazole resistant Candida albicans A171 by CLSI protocol based broth microdilution method; format: functional; in short: as §1
Candida albicans [33] = experiment: Inhibition of ABC efflux pumps in fluconazole susceptible Candida albicans 004B1 assessed as reduction in energy-dependent rhodamine 6G efflux in presence of 0.1 M glucose after 25 mins by fluorescence assay relative to control; in short: as §4

Row | SMILES | inhibition (INH) (Candida albicans [1]) | inhibition (Candida albicans [3]) [%] | MIC (Candida albicans [4]) [µg/mL] | MIC (Candida albicans [5]) [µg/mL] | fractional inhibitory concentration index (FICI) (Candida albicans [6]) | MIC (Candida albicans [7]) [µg/mL] | inhibition (Candida albicans [8]) [%] | MIC (Candida albicans [9]) [µg/mL] | fractional inhibitory concentration index (FICI) (Candida albicans [10]) | fractional inhibitory concentration index (FICI) (Candida albicans [12]) | inhibition (Candida albicans [13]) [%] | inhibition (Candida albicans [14]) [%] | MIC (Candida albicans [15]) [µg/mL] | inhibition (Candida albicans [16]) [%] | fractional inhibitory concentration index (FICI) (Candida albicans [17]) | inhibition (Candida albicans [18]) [%] | fractional inhibitory concentration index (FICI) (Candida albicans [19]) | fractional inhibitory concentration index (FICI) (Candida albicans [20]) | MIC (Candida albicans [21]) [µg/mL] | inhibition (INH) (Candida albicans [22]) | further results
1 | O=C(/C=C/c1ccc(/C=C/C(=O)c2ccccc2)cc1)c1ccccc1 | 66 - 99% | < 20 | 16 to 31 (≈ 47.3 to 91.6 µM) | 2 to 16 (≈ 5.91 to 47.3 µM) | 0.266 - 0.27 | 2 to 16 (≈ 5.91 to 47.3 µM) | < 20 | 16 to 31 (≈ 47.3 to 91.6 µM) | 0.31 - 1.5 | 0.31 - 1.5 | < 20 | < 20 | 2 to 16 (≈ 5.91 to 47.3 µM) | < 20 | 0.31 - 1.5 | < 20 | 0.31 - 1.5 | 0.31 - 1.5 | 2 to 16 (≈ 5.91 to 47.3 µM) | 49 - 94% | fold change (FC) (Candida albicans [2]): 1.25 - 10; fold change (FC) (Candida albicans [11]): 1.5 - 13; MIC (Candida albicans [23]): 2 to 16 µg/mL (≈ 5.91 to 47.3 µM); inhibition (Candida albicans [24]): < 20%; fractional inhibitory concentration index (FICI) (Candida albicans [25]): 0.266 - 0.27; MIC (Candida albicans [26]): 2 to 16 µg/mL (≈ 5.91 to 47.3 µM); inhibition (Candida albicans [27]): < 20%; MIC (Candida albicans [28]): 2 to 16 µg/mL (≈ 5.91 to 47.3 µM); fractional inhibitory concentration index (FICI) (Candida albicans [29]): 0.31 - 1.5; fractional inhibitory concentration index (FICI) (Candida albicans [30]): 0.266 - 0.27; fractional inhibitory concentration index (FICI) (Candida albicans [31]): 0.31 - 1.5; MIC (Candida albicans [32]): 16 to 31 µg/mL (≈ 47.3 to 91.6 µM); inhibition (Candida albicans [33]): < 20%
2 | O=C1NC(c2ccccc2)=CC(c2ccccc2)N1 (centres undefined) | 66 - 99% | < 20 | 8 to 16 (≈ 32 to 63.9 µM) | 1 to 8 (≈ 4 to 32 µM) | 0.129 - 0.27 | 1 to 8 (≈ 4 to 32 µM) | < 20 | 8 to 16 (≈ 32 to 63.9 µM) | 0.31 - 1.5 | 0.31 - 1.5 | < 20 | < 20 | 1 to 8 (≈ 4 to 32 µM) | < 20 | 0.31 - 1.5 | < 20 | 0.31 - 1.5 | 0.31 - 1.5 | 1 to 8 (≈ 4 to 32 µM) | 49 - 94% | MIC (Candida albicans [23]): 1 to 8 µg/mL (≈ 4 to 32 µM); inhibition (Candida albicans [24]): < 20%; fractional inhibitory concentration index (FICI) (Candida albicans [25]): 0.129 - 0.27; MIC (Candida albicans [26]): 1 to 8 µg/mL (≈ 4 to 32 µM); inhibition (Candida albicans [27]): < 20%; MIC (Candida albicans [28]): 1 to 8 µg/mL (≈ 4 to 32 µM); fractional inhibitory concentration index (FICI) (Candida albicans [29]): 0.31 - 1.5; fractional inhibitory concentration index (FICI) (Candida albicans [30]): 0.129 - 0.27; fractional inhibitory concentration index (FICI) (Candida albicans [31]): 0.31 - 1.5; MIC (Candida albicans [32]): 8 to 16 µg/mL (≈ 32 to 63.9 µM); inhibition (Candida albicans [33]): < 20%
